These results are taken from ChEMBL document CHEMBL1124538, “Mono and bis(bioreductive) alkylating agents: synthesis and antitumor activities in a B16 melanoma model” (J Med Chem, 1989).

Where “and” joins values, the source holds several entries; their conditions need not be identical. Equal entries are not always repeated.

The test system of series [1] is Mus musculus. Description: (§1) Antitumor efficacy against subcutaneously implanted B16 melanoma tumor in BDF1 hybrid mice, administered intraperitoneally with 10 mg/kg of compound. It is filed as functional. Summed up:
(§2)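 Female BDF1 mice received 0.5 mL B16 tumor brei sc into the shaved dorsoscapular area; the brei was a 1:10 w/v dilution in HBSS from tumor passaged sc in C57BL/6 mice. Dosing was ip for 9 consecutive days once the tumor was palpable, in saline, 0.3% Klucel or 0.33% Klucel/NaHCO3. Mice were observed daily for up to 120 days. %T/C is median survival treated/control (NCI Instruction 14); active if ≥140.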

Series [2] has as its system B16. Description: (§3) Percent B16 melanoma growth inhibition at dose 10 mg/kg in mice. The class given is functional, Mus musculus. The conditions noted are these: for inhibition in vivo at 10 mg/kg: Mus musculus, B16, dose 10 mg/kg; for Inhibition: dose 10 mg/kg. The gist of the method:
(§4)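 B16 brei (1:10 w/v in HBSS, 0.5 mL) was implanted sc into female BDF1 mice. Mice got ip doses for 9 consecutive days after the tumor became palpable, in saline, 0.3% Klucel or 0.33% Klucel/NaHCO3. Serial tumor diameters were measured. Inhibition = 100 − [(change in average tumor diameter, treated/control) × 100]; active if ≥25%.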

For series [3], the system named is Mus musculus. The experiment in a line: Compound was tested for increase in life span of P388 leukemia bearing mice at dose of 40 mg/Kg; Showed Toxicity, and weight loss. The conditions noted are these: in vivo. The class given is organism-based.
Series [4] deals with Mus musculus. The experiment in a line: Antitumor efficacy against subcutaneously implanted B16 melanoma tumor in BDF1 hybrid mice, administered intraperitoneally with 4 mg/kg of compound. The class given is functional. Summed up:
as §2

Series [5] has as its system Mus musculus. The experiment in a line: Antitumor efficacy against subcutaneously implanted B16 melanoma tumor in BDF1 hybrid mice, administered intraperitoneally with 20 mg/kg of compound. It is filed as functional. The gist of the method:
as §2

Series [6] concerns B16. The experiment in a line: Percent B16 melanoma growth inhibition at dose 20 mg/kg in mice. The conditions noted are these: for inhibition in vivo at 20 mg/kg: Mus musculus, B16, dose 20 mg/kg. It is filed as functional, Mus musculus. The gist of the method: as §4
In series [7] the test system is Mus musculus. The experiment in a line: Compound was tested for increase in life span of P388 leukemia bearing mice at dose of 10 mg/Kg; Did nto increase significantly. It is filed as functional, organism-based.
Series [8] has as its system Mus musculus. The experiment in a line: Compound was tested for increase in life span of P388 leukemia bearing mice at dose of 20 mg/Kg; Showed Toxicity, and weight loss. The class given is organism-based. The conditions noted are these: in vivo.
In series [9] the test system is B16. The experiment in a line: Percent B16 melanoma growth inhibition at dose 4 mg/kg in mice. The class given is functional. The conditions noted are these: Mus musculus. The gist of the method:
as §4

For series [10], the system named is Mus musculus. The experiment in a line: Compound was tested for increase in life span of P388 leukemia bearing mice at dose of 5 mg/Kg; Did nto increase significantly. It is filed as functional, organism-based.
In series [11] the test system is B16. The series is described as §1. The class given is functional, Mus musculus. Summed up: as §2
The test system of series [12] is Mus musculus. The description is as §3. The class given is functional. The conditions noted are these: B16, dose 10 mg/kg. The gist of the method: as §4

On to `O=C1C=C(CCC2=CC(=O)C(CBr)=CC2=O)C(=O)C=C1CBr`, for which the T/C (commonly the ratio of treated to control) in the series on Mus musculus [1] is recorded as 102%. In addition, 10 mg/kg produced 16% inhibition in vivo in the series with B16 [2].

Regarding `O=C(O)CCC(=O)OCC1=CC(=O)C(COC(=O)CCC(=O)O)=CC1=O`, the T/C in the series with Mus musculus [1] (10 mg/kg) was 115% and 111%. For the same compound, in the series on B16 [2], the inhibition in vivo – broadly, the drop in the measured response relative to a control, in per cent – at 10 mg/kg came out at 38% and the Inhibition (commonly the share of the control response that was lost under treatment) is 19%.

With `CC(=O)OCC1=CC(=O)C=CC1=O`, the Increase in life-span entry with Mus musculus [3], in the series with Mus musculus [7], in the series with Mus musculus [8] and in the series on Mus musculus [10] was “Did nto increase significantly” throughout. The values for the T/C in the series on Mus musculus [4] and in the series on Mus musculus [5] were 144% and 142%, respectively. This compound had an inhibition in vivo at 20 mg/kg in the series with B16 [6] of 63%. The compound further registered an inhibition in vivo at 4 mg/kg with B16 [9] of 31%.

As to `O=C1C=CC(=O)C(COC(=O)CCC(=O)O)=C1`, the values for the T/C in the series on Mus musculus [1], in the series with Mus musculus [5] and in the series on B16 [11] were 164%, 115% and 130%, respectively. In addition, the inhibition in vivo at 20 mg/kg in the series on B16 [6] stood at 19%. This compound also had an inhibition in vivo at 10 mg/kg with B16 [2] of 27%. In the series with B16 [2], the Inhibition is on record as 32%.

Take `CC(=O)OCC1=CC(=O)C=C(COC(C)=O)C1=O`: the T/C with Mus musculus [1] was found to be 100%. For the same compound, 10 mg/kg produced 13% inhibition in vivo in the series with B16 [2].

In turn, `O=C1C=C(CBr)C(=O)C(CBr)=C1` returned a T/C in the series with Mus musculus [1] of 105%. For the same compound, the inhibition in vivo at 10 mg/kg in the series with B16 [2] was 24%.

Turning to `O=C1C=C(CO)C(=O)C(CO)=C1`, the T/C with Mus musculus [1] is recorded as 90%; in the series with Mus musculus [5] it was 171%. In addition, in the series on B16 [6], testing at 20 mg/kg gave an inhibition in vivo of 36%. The compound further had an inhibition in vivo at 10 mg/kg in the series on B16 [2] of 19%.

Turning to `O=C1C=C(COC(=O)CCC(=O)O)C(=O)C(COC(=O)CCC(=O)O)=C1`, in the series with Mus musculus [5] (20 mg/kg), the T/C is 110% and 130%. For the same compound, in the series with B16 [6], testing at 20 mg/kg gave an inhibition in vivo of 23%. The Inhibition in the series with B16 [6] (dose 20 mg/kg) is listed as 29%.

With `O=C(O)CCC(=O)OCC1=CC(=O)C(CCC2=CC(=O)C(COC(=O)CCC(=O)O)=CC2=O)=CC1=O`, the T/C in the series on Mus musculus [1] (10 mg/kg) was 123% and 106%.

`O=C1C=C(CCl)C(=O)C=C1CCl` displayed a T/C with Mus musculus [1] of 104%. Moreover, the inhibition in vivo at 10 mg/kg in the series on Mus musculus [12] amounted to 4%.

As to `CC(=O)OCC1=CC(=O)C(CCC2=CC(=O)C(COC(C)=O)=CC2=O)=CC1=O`, the T/C in the series with Mus musculus [1] was found to be 129%. In the series on B16 [2], this compound had an inhibition in vivo at 10 mg/kg of 16%.

As for `O=C1C=C(CBr)C(=O)C=C1CBr`, the T/C in the series with Mus musculus [1] (10 mg/kg) was 140% and 118%. For the same compound, in the series on B16 [2], the inhibition in vivo at 10 mg/kg turned out to be 20% and the Inhibition was determined as 30%.

As for `COC1=CC(=O)C(COC(C)=O)=CC1=O`, the T/C in the series with Mus musculus [1] is recorded as 110%. In the series on B16 [2], this compound came in with an inhibition in vivo at 10 mg/kg of 0%.
